Values belong to the molecule of their own block, whether it stands above or below them.
Tests used:
[1] = tested on: Rat; experiment: concentration in heart after dosing; settings: 5 h; dosed: Bis 2-Chloroethoxy Methane; 20 mg/kg; iv; Male; F344
[2] = tested on: Rat; experiment: concentration in liver after dosing; settings: 40 min; dosed: Bis 2-Chloroethoxy Methane; 20 mg/kg; iv; Male; F344
[3] = tested on: Rat; experiment: concentration in thymus after dosing; settings: 20 min; dosed: Bis 2-Chloroethoxy Methane; 20 mg/kg; iv; Male; F344
[4] = tested on: Rat; experiment: concentration in thymus after dosing; settings: 5 h; dosed: Bis 2-Chloroethoxy Methane; 20 mg/kg; iv; Female; F344
[5] = tested on: Rat; experiment: concentration in liver after dosing; settings: 10 min; dosed: Bis 2-Chloroethoxy Methane; 20 mg/kg; iv; Female; F344
[6] = tested on: Rat; experiment: concentration in plasma after dosing; settings: 2 h; dosed: Bis 2-Chloroethoxy Methane; 20 mg/kg; iv; Female; F344
[7] = tested on: Rat; experiment: concentration in liver after dosing; settings: 40 min; dosed: Bis 2-Chloroethoxy Methane; 20 mg/kg; iv; Male; F344; remark: listed apart in the source
[8] = tested on: Rat; experiment: concentration in plasma after dosing; settings: dosed: Fluorotelomer alcohol 8+2, 12 mg/kg, iv, Male, F344
[9] = tested on: Rat; experiment: concentration in plasma after dosing; settings: dosed: Fluorotelomer alcohol 8+2, 12 mg/kg, oral, Male, Harlan Sprague Dawley
[10] = tested on: Rat; experiment: concentration in brain after dosing; settings: 1 h; dosed: Fluorotelomer alcohol 8+2; 24 mg/kg; oral; Male; Harlan Sprague Dawley
[11] = tested on: Rat; experiment: concentration in plasma after dosing; settings: dosed: Fluorotelomer alcohol 8+2, 40 mg/kg, iv, Female, Harlan Sprague-Dawley
[12] = tested on: Rat; experiment: concentration in plasma after dosing; settings: 1 h; dosed: Di-n-butyl phthalate; 100 mg/kg; oral; Male; Sprague-Dawley
[13] = tested on: Rat; experiment: concentration in plasma after dosing; settings: 40 min; dosed: Di-n-butyl phthalate; 50 mg/kg; oral; Male; Sprague-Dawley
[14] = tested on: Rat; experiment: concentration in plasma after dosing; settings: 40 min; dosed: Di-n-butyl phthalate; 20 mg/kg; iv; Male; Sprague-Dawley
[15] = tested on: Rat; experiment: concentration in plasma after dosing; settings: 4 h; dosed: Di-n-butyl phthalate; 100 mg/kg; oral; Male; Sprague-Dawley
[16] = tested on: Rat; experiment: concentration in plasma after dosing; settings: 20 min; dosed: Di-n-butyl phthalate; 20 mg/kg; iv; Male; Sprague-Dawley
[17] = tested on: Rat; experiment: concentration in kidney after dosing; settings: 864 h; dosed: Perfluorodecanoic acid; 10 mg/kg; oral; Female; Harlan Sprague Dawley
[18] = tested on: Rat; experiment: concentration in liver after dosing; settings: 1848 h; dosed: Perfluorodecanoic acid; 10 mg/kg; oral; Male; Harlan Sprague Dawley
[19] = tested on: Rat; experiment: concentration in plasma after dosing; settings: dosed: Perfluorodecanoic acid, 2 mg/kg, oral, Male, Harlan Sprague Dawley
[20] = tested on: Rat; experiment: concentration in kidney after dosing; settings: 1848 h; dosed: Perfluorodecanoic acid; 10 mg/kg; oral; Female; Harlan Sprague Dawley
[21] = tested on: Rat; experiment: concentration in plasma after dosing; settings: 9 h; dosed: Primidone; 30 mg/kg; oral; Female; F344
[22] = tested on: Rat; experiment: concentration in plasma after dosing; settings: 3 h; dosed: Primidone; 30 mg/kg; oral; Male; F344
[23] = tested on: Rat; experiment: concentration in plasma after dosing; settings: 9 h; dosed: Primidone; 130 mg/kg; oral; Male; F344
[24] = tested on: Rat; experiment: concentration in plasma after dosing; settings: 20 min; dosed: Thiodiglycolic Acid; 20 mg/kg; iv; Female; F344
[25] = tested on: Rat; experiment: concentration in thymus after dosing; settings: 10 min; dosed: Thiodiglycolic Acid; 20 mg/kg; iv; Female; Harlan Sprague Dawley
[26] = tested on: Rat; experiment: concentration in plasma after dosing; settings: 4 h; dosed: Thiodiglycolic Acid; 20 mg/kg; iv; Male; Harlan Sprague Dawley
[27] = tested on: Rat; experiment: concentration in heart after dosing; settings: 4 h; dosed: Thiodiglycolic Acid; 20 mg/kg; iv; Male; Harlan Sprague Dawley
[28] = tested on: Rat; experiment: concentration in heart after dosing; settings: 3 h; dosed: Thiodiglycolic Acid; 20 mg/kg; iv; Male; Harlan Sprague Dawley
[29] = tested on: Rat; experiment: concentration in liver after dosing; settings: 10 h; dosed: Thiodiglycolic Acid; 20 mg/kg; iv; Male; F344
[30] = tested on: Rat; experiment: concentration in liver after dosing; settings: 10 h; dosed: Thiodiglycolic Acid; 20 mg/kg; iv; Male; F344; remark: listed apart in the source
[31] = tested on: Rat; experiment: concentration in thymus after dosing; settings: 10 h; dosed: Thiodiglycolic Acid; 20 mg/kg; iv; Female; Harlan Sprague Dawley
[32] = tested on: Rat; experiment: concentration in thymus after dosing; settings: 10 min; dosed: Thiodiglycolic Acid; 20 mg/kg; iv; Female; Harlan Sprague Dawley; remark: listed apart in the source
[33] = tested on: Rat; experiment: concentration in liver after dosing; settings: 4 h; dosed: Thiodiglycolic Acid; 20 mg/kg; iv; Male; Harlan Sprague Dawley
[34] = tested on: Rat; experiment: concentration in plasma after dosing; settings: 5 min; dosed: dichloroacetic acid; 10 mg/kg; oral; Male; Harlan Sprague Dawley
[35] = tested on: Rat; experiment: concentration in plasma after dosing; settings: dosed: dichloroacetic acid, 100 mg/kg, oral, Male, F344
[36] = tested on: Rat; experiment: concentration in plasma after dosing; settings: 2 h; dosed: dichloroacetic acid; 60 mg/kg; iv; Female; Harlan Sprague-Dawley
[37] = tested on: dog; settings: dosed: tetrachloroethylene, 142 ppm, inhalation, duration: 4 hr, male, beagle
How it was run: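 Data points giving concentration or amount against time came from published in vivo toxicokinetic studies and from two structured collections. PubMed searching, classifier screening and manual review located the studies. Most points were digitised from plot screenshots using WebPlotDigitizer, the rest were copied from tables, and all keep their reported units.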

Structure (SMILES): ClCCOCOCCCl [Bis 2-Chloroethoxy Methane]
concentration in heart [1]: 42.1 ng/g | concentration in liver [2]: 4070 ng/g | concentration in thymus [3]: 25400 ng/g | concentration in thymus [4]: 79.1 ng/g | concentration in liver [5]: 2550 ng/g | concentration in plasma [6]: 150 ng/mL | concentration in liver [7]: 3320 ng/g

concentration in plasma ([8]; 1 h): 662 ng/mL | concentration in plasma ([8]; 6 h): 38.1 ng/mL | concentration in plasma ([9]; 5 min): 2.04 ng/mL | concentration in plasma ([9]; 3 h): 147 ng/mL | concentration in brain [10]: 2020 ng/g | concentration in plasma ([11]; 1 h): 2530 ng/mL | concentration in plasma ([11]; 24 h): 24.5 ng/mL
Structure (SMILES): OCCC(F)(F)C(F)(F)C(F)(F)C(F)(F)C(F)(F)C(F)(F)C(F)(F)C(F)(F)F [Fluorotelomer alcohol 8+2]

Structure (SMILES): CCCCOC(=O)c1ccccc1C(=O)O [Mono-n-butyl phthalate]
concentration in plasma [12]: 14900 ng/mL | concentration in plasma [13]: 14200 ng/mL | concentration in plasma [14]: 5350 ng/mL | concentration in plasma [15]: 3210 ng/mL | concentration in plasma [16]: 21800 ng/mL

Structure (SMILES): O=C(O)C(F)(F)C(F)(F)C(F)(F)C(F)(F)C(F)(F)C(F)(F)C(F)(F)C(F)(F)C(F)(F)F [Perfluorodecanoic acid]
concentration in kidney [17]: 16700 ng/g | concentration in liver [18]: 27600 ng/g | concentration in plasma ([19]; 2 h): 4900 ng/mL | concentration in plasma ([19]; 528 h): 2050 ng/mL | concentration in plasma ([19]; 3360 h): 516 ng/mL | concentration in kidney [20]: 11800 ng/g

Structure (SMILES): CCC1(c2ccccc2)C(=O)NC(=O)NC1=O [Phenobarbital]
concentration in plasma [21]: 990 ng/mL | concentration in plasma [22]: 2460 ng/mL | concentration in plasma [23]: 9740 ng/mL

Structure (SMILES): O=C(O)CSCC(=O)O [Thiodiglycolic Acid]
concentration in plasma [24]: 7410 ng/mL | concentration in thymus [25]: 7780 ng/g | concentration in plasma [26]: 615 ng/mL | concentration in heart [27]: 989 ng/g | concentration in heart [28]: 1040 ng/g | concentration in liver [29]: 7350 ng/g | concentration in liver [30]: 630 ng/g | concentration in thymus [31]: 254 ng/g | concentration in thymus [32]: 10100 ng/g | concentration in liver [33]: 43400 ng/g

Structure (SMILES): O=C(O)C(Cl)Cl [dichloroacetic acid]
concentration in plasma [34]: 430 ng/mL | concentration in plasma ([35]; 2 min): 2560 ng/mL | concentration in plasma ([35]; 1.25 h): 43500 ng/mL | concentration in plasma [36]: 1170 ng/mL

Structure (SMILES): O=C(O)C(Cl)(Cl)Cl [trichloroacetic acid]
amount in urine after dosing ([37]; 22 h): 8.68 mg | amount in urine after dosing ([37]; 46 h): 3 mg | amount in urine after dosing ([37]; 70 h): 1.93 mg
